Converted amounts (≈) assume the structure as drawn.

Holding throughout (assay type): functional
Experiment [1] deals with Escherichia coli. Kind of experiment: Antibacterial activity against Escherichia coli isolate containing extended spectrum beta lactamase after 24 hrs by twofold serial dilution technique. In outline: (§1)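 Broth microdilution in Mueller-Hinton broth. Isolates were subcultured overnight on MHA at 37 °C and passaged at least twice. McFarland 0.5 cultures […] were diluted to 10⁵ cfu/ml, giving 10⁴ cfu/ml per well, over two-fold compound dilutions. Plates were incubated at 37 °C in a humid chamber for 24 h. MIC was the lowest concentration completely inhibiting macroscopic growth. Triplicate per run.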

Experiment [2] relates to Staphylococcus aureus. The experiment in a line: Antibacterial activity against methicillin-resistant Staphylococcus aureus isolate after 24 hrs by twofold serial dilution technique. In a few lines:
(§2)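 Broth microdilution in Mueller-Hinton broth. Strains were subcultured overnight on MHA at 37 °C and passaged at least twice. McFarland 0.5 cultures […] were diluted to 10⁵ cfu/ml, giving 10⁴ cfu/ml per well, against two-fold dilutions from 1000 to 0.06. Solvent and medium controls were included. Plates were held at 37 °C in a humid chamber for 24 h, in triplicate. MIC is the lowest concentration with no macroscopic growth.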

Experiment [3] deals with Candida albicans. The experiment in a line: Antifungal activity against biofilm-positive Candida albicans isolate after 48 hrs by twofold serial dilution technique. In outline: (§3)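 Yeasts were subcultured on SDA at 35 °C for 24-48 h and passaged twice. Broth microdilution followed CLSI M27-A in RPMI-1640 with L-glutamine, MOPS-buffered to pH 7. Inoculum was McFarland 0.5 (10⁶ cfu/ml) diluted to 10⁴ cfu/ml, giving 10³ cfu/ml per well. Incubated at 35 °C in a humid chamber and read at 48 h as the lowest concentration with no macroscopic growth. Triplicate per run.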

Experiment [4] concerns Klebsiella pneumoniae. Kind of experiment: Antibacterial activity against Klebsiella pneumoniae isolate containing extended spectrum beta lactamase after 24 hrs by twofold serial dilution technique. In outline:
as §1

The test system of experiment [5] is Candida albicans. The experiment in a line: Antifungal activity against Candida albicans ATCC 10231 after 48 hrs by twofold serial dilution technique. As to conditions: ATCC 10231, 48 h. In outline:
as §3

In experiment [6] the test system is Pichia kudriavzevii. The experiment in a line: Antifungal activity against Candida krusei ATCC 6258 after 48 hrs by twofold serial dilution technique. As to conditions: ATCC 6258, 48 h. In outline:
as §3

In experiment [7] the test system is Bacillus subtilis. The experiment in a line: Antibacterial activity against Bacillus subtilis ATCC 6633 after 24 hrs by twofold serial dilution technique. As to conditions: ATCC 6633, 24 h. In a few lines:
as §2

Experiment [8] relates to Klebsiella pneumoniae. The experiment in a line: Antibacterial activity against Klebsiella pneumoniae RSHM 574 after 24 hrs by twofold serial dilution technique. In outline:
as §1

For experiment [9], the system named is Pseudomonas aeruginosa. The experiment in a line: Antibacterial activity against Pseudomonas aeruginosa […] after 24 hrs by twofold serial dilution technique. In a few lines:
as §1

Experiment [10] deals with Bacillus subtilis. The experiment in a line: Antibacterial activity against ceftriaxone-resistant Bacillus subtilis isolate after 24 hrs by twofold serial dilution technique. In outline: as §2
The test system of experiment [11] is Pseudomonas aeruginosa. The experiment in a line: Antibacterial activity against gentamicin-resistant Pseudomonas aeruginosa isolate after 24 hrs by twofold serial dilution technique. In a few lines:
as §2

Experiment [12] has as its system Escherichia coli. Kind of experiment: Antibacterial activity against Escherichia coli ATCC 25922 after 24 hrs by twofold serial dilution technique. As to conditions: ATCC 25922, 24 h. In outline: as §1
Experiment [13] concerns Staphylococcus aureus. The experiment in a line: Antibacterial activity against Staphylococcus aureus ATCC 25923 after 24 hrs by twofold serial dilution technique. As to conditions: ATCC 25923, 24 h. In a few lines:
as §1

In the case of `O=C(Nc1ccc2oc(Cc3ccc(Cl)cc3)nc2c1)c1cc2ccccc2o1`, the MIC was found to be 125 µg/mL (≈ 310 µM) in experiment [1]; 125 µg/mL (≈ 310 µM) in experiment [2]; 62.5 µg/mL (≈ 155 µM) in [3]; 125 µg/mL (≈ 310 µM) in [4]; 62.5 µg/mL (≈ 155 µM) in experiment [5]; 125 µg/mL (≈ 310 µM) in [6]. Moreover, the MIC stood at 125 µg/mL (≈ 310 µM) in experiment [7]; 62.5 µg/mL (≈ 155 µM) in experiment [8]; 31.2 µg/mL (≈ 77.6 µM) in experiment [9]; 125 µg/mL (≈ 310 µM) in [10]; 125 µg/mL (≈ 310 µM) in experiment [11]; 62.5 µg/mL (≈ 155 µM) in [12]. Further, the MIC in [13] was 125 µg/mL (≈ 310 µM).
For the molecule `CC1COc2c(N3CCN(C)CC3)c(F)cc3c(=O)c(C(=O)O)cn1c23` (stereo not given) [OFLOXACIN], the MIC in [1] worked out at 7.8 µg/mL (≈ 21.6 µM); in experiment [2], 1.9 µg/mL (≈ 5.26 µM); in [4] it was 3.9 µg/mL (≈ 10.8 µM); in experiment [7] it was 0.12 µg/mL (≈ 0.332 µM); in experiment [8] it was 0.12 µg/mL (≈ 0.332 µM); in [9], 62.5 µg/mL (≈ 173 µM). Also, the MIC is 3.9 µg/mL (≈ 10.8 µM) in [10], 62.5 µg/mL (≈ 173 µM) in experiment [11] and 0.12 µg/mL (≈ 0.332 µM) in experiment [13].
On to `O=C(Nc1ccc2oc(-c3ccc(F)cc3)nc2c1)c1cc2ccccc2o1`, for which the MIC in [1] was 125 µg/mL (≈ 336 µM); in experiment [2] it was 31.2 µg/mL (≈ 83.9 µM); in [3] it was 62.5 µg/mL (≈ 168 µM); in [4], 125 µg/mL (≈ 336 µM); in experiment [5] it was 62.5 µg/mL (≈ 168 µM); in experiment [6], 125 µg/mL (≈ 336 µM). Besides, the MIC in experiment [7] turned out to be 500 µg/mL (≈ 1340 µM); in experiment [8], 62.5 µg/mL (≈ 168 µM); in experiment [9], 31.2 µg/mL (≈ 83.9 µM); in [10] it was 125 µg/mL (≈ 336 µM); in experiment [11] it was 62.5 µg/mL (≈ 168 µM); in [12] it was 62.5 µg/mL (≈ 168 µM). This molecule gave an MIC in experiment [13] of 125 µg/mL (≈ 336 µM).
For the molecule `OC(Cn1cncn1)(Cn1cncn1)c1ccc(F)cc1F` [FLUCONAZOLE], the MIC in experiment [3] was determined as 0.48 µg/mL (≈ 1.57 µM); in experiment [5], 1.9 µg/mL (≈ 6.2 µM); in experiment [6], 15.6 µg/mL (≈ 51 µM).
Consider `CC(C)(C)c1ccc(-c2nc3cc(NC(=O)c4cc5ccccc5o4)ccc3o2)cc1`, for which the MIC in [1] stood at 125 µg/mL (≈ 305 µM); in experiment [2] it was 62.5 µg/mL (≈ 152 µM); in experiment [3], 62.5 µg/mL (≈ 152 µM); in experiment [4] it was 125 µg/mL (≈ 305 µM); in experiment [5], 62.5 µg/mL (≈ 152 µM); in experiment [6] it was 125 µg/mL (≈ 305 µM). Besides, the MIC in experiment [7] was 125 µg/mL (≈ 305 µM); in experiment [8] it was 62.5 µg/mL (≈ 152 µM); in experiment [9], 62.5 µg/mL (≈ 152 µM); in experiment [10], 125 µg/mL (≈ 305 µM); in [11] it was 125 µg/mL (≈ 305 µM); in [12], 62.5 µg/mL (≈ 152 µM). In addition, in [13], the MIC was 125 µg/mL (≈ 305 µM).
`C[C@@H]1[C@H](O)[C@@H](C)/C=C/C=C/C=C/C=C/C=C/C=C/C=C/[C@H](O[C@@H]2O[C@H](C)[C@@H](O)[C@H](N)[C@@H]2O)C[C@@H]2O[C@](O)(C[C@@H](O)C[C@@H](O)[C@H](O)CC[C@@H](O)C[C@@H](O)CC(=O)O[C@H]1C)C[C@H](O)[C@H]2C(=O)O` [AMPHOTERICIN B]: the results for the MIC in experiment [3], in experiment [5] and in experiment [6] were 0.24 µg/mL (≈ 0.26 µM), 0.48 µg/mL (≈ 0.519 µM) and 1.9 µg/mL (≈ 2.06 µM), respectively.
On to `Cc1ccc(Cc2nc3cc(NC(=O)c4cc5ccccc5o4)ccc3o2)cc1`, for which the MIC came out at 125 µg/mL (≈ 327 µM) in experiment [1]; 62.5 µg/mL (≈ 163 µM) in [2]; 62.5 µg/mL (≈ 163 µM) in experiment [3]; 125 µg/mL (≈ 327 µM) in experiment [4]; 62.5 µg/mL (≈ 163 µM) in experiment [5]; 250 µg/mL (≈ 654 µM) in experiment [6]. Moreover, the MIC is 125 µg/mL (≈ 327 µM) in experiment [7]; 62.5 µg/mL (≈ 163 µM) in experiment [8]; 62.5 µg/mL (≈ 163 µM) in experiment [9]; 125 µg/mL (≈ 327 µM) in experiment [10]; 125 µg/mL (≈ 327 µM) in experiment [11]; 62.5 µg/mL (≈ 163 µM) in experiment [12]. In experiment [13], this molecule displayed an MIC of 125 µg/mL (≈ 327 µM).
With `O=C(Nc1ccc2oc(-c3ccccc3Br)nc2c1)c1cc2ccccc2o1`, the MIC in [1] was 125 µg/mL (≈ 289 µM); in experiment [2] it was 31.2 µg/mL (≈ 72.1 µM); in experiment [3] it was 62.5 µg/mL (≈ 144 µM); in [4], 125 µg/mL (≈ 289 µM); in [5], 62.5 µg/mL (≈ 144 µM); in experiment [6] it was 250 µg/mL (≈ 577 µM). For the same molecule, the MIC in experiment [7] is 500 µg/mL (≈ 1150 µM); in [8], 62.5 µg/mL (≈ 144 µM); in [9], 62.5 µg/mL (≈ 144 µM); in [10] it was 125 µg/mL (≈ 289 µM); in experiment [11], 62.5 µg/mL (≈ 144 µM); in [12], 62.5 µg/mL (≈ 144 µM). Moreover, in experiment [13], the MIC was 125 µg/mL (≈ 289 µM).
